FAK inh = FAK kinase inhibitors, primary screen, biochemical; Focal adhesion kinase 1 (Homo sapiens), Q05397; biochemical FAK kinase activity assay; inhibition, %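 (tested at 7 µM)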; hit rate 0.84% among 97,000; AID 727, 2007; in the data active = inhibition above about 19%;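 note: 0% = DMSO and 100% = reference compound high control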
EphB4 antag = EphB4-ephrin-B2 interaction antagonists, primary screen, biochemical, TNYL-RAW peptide probe, fluorescence polarization. AID 720, 2007. inhibition, % at 7 µM. EphB4 LBD / TNYL-RAW-Alexa532 peptide. hit rate 0.15% among 97,000. Ephrin type-B receptor 4 (Homo sapiens), P54760;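 active = inhibition above the screen-wide mean inhibition plus 3 SD, cut at about 15% in these data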;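 note: 0% = DMSO wells and 100% = excess unlabeled TNYL-RAW peptide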
hDAT+cocaine = changed hDAT dopamine uptake under cocaine IC80, either direction, primary screen, cocaine antagonist project, cell-based, LLC-PK1 hDAT, [14C]-dopamine uptake, MLSMR; B-score at 10 µM; LLC-PK1 hDAT cells, [14C]-dopamine uptake with cocaine IC80; actives deviate in either direction; Sodium-dependent dopamine transporter (Homo sapiens), Q01959; hit rate 1.3% among 110,000;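 active = Z score or B-score, a plate-position-corrected score, falls beyond the plate's 99.7% confidence bounds, in either direction; inactive = both scores lie inside the 99.7% bounds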;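 note: scored against the spread of the other compound wells on the same plate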
Target sequence (Q01959 whole entry, looked up): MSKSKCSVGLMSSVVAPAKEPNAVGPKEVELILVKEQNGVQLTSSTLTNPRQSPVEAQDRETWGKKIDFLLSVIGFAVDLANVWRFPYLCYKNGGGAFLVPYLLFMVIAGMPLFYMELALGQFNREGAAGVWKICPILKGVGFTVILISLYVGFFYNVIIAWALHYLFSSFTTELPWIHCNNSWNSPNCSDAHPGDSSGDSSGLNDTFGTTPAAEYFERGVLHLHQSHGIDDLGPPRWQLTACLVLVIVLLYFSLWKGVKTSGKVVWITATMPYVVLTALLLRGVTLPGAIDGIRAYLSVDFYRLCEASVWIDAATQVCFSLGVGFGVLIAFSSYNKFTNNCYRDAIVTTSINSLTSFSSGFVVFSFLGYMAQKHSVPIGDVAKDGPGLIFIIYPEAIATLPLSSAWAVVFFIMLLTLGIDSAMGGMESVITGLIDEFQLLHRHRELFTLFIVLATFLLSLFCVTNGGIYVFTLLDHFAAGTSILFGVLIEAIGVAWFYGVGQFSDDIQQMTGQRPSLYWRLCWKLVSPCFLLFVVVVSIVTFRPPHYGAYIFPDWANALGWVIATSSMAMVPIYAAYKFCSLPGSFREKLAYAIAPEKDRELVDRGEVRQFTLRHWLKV
Rev-RRE block = HIV-1 Rev-RRE binding inhibitors, primary screen, biochemical, FRET, protein-RNA interaction | P05866 | Rev peptide-RRE RNA binding | inhibition, % at 8 µM | hit rate 0.79% among 97,000;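 active = inhibition above the screen-wide mean plus 3 SD, cut at about 35% in these data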;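 note: 0% = median DMSO wells and 100% = median Neomycin B control wells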
Target sequence (P05866 whole entry, looked up): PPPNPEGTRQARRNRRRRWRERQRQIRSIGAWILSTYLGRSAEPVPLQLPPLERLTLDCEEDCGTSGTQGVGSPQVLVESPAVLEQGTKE
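Probe or stimulus: fluorescein-Rev peptide as binding partner; assay system: Cy5-tagged RRE RNA duplex with fluorescein-tagged Rev peptide; timing: 5 min compound–RNA preincubation, then 15 min with peptide, 25 °C; medium: HEPES pH 7.5 buffer with KCl, MgCl2, NaCl and EDTA; signal: fluorescein-to-Cy5 FRET, 480 nm excitation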
PLK1 PBD inh = Plk1 polo box domain binding inhibitors, primary screen, biochemical, fluorescence polarization; Serine/threonine-protein kinase PLK1 (Homo sapiens), P53350; Plk1 PBD phosphopeptide binding; inhibition, %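 (tested at about 20 µM)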; hit rate 0.13% among 97,000; AID 693, 2007; in the data active = inhibition above about 34%, passing the limit was not always enough
PLK1 kinase inh = human PLK1 kinase inhibitors, primary screen, biochemical, TR-FRET. hit rate 0.53% among 97,000. recombinant PLK1 kinase, TR-FRET peptide phosphorylation. Serine/threonine-protein kinase PLK1 (Homo sapiens), P53350. inhibition, % at 10 µM. AID 619, 2007;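 active = inhibition of 50% or more in the single-concentration screen; inactive = inhibition below 50%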;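 note: 0% = DMSO max control and 100% = H-89 dihydrochloride min control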
The depositor's hits bear a star; . = no result given; [ ] = another dose, or the depositor's remark. Shown are actives, neighbours in structure and some others; about 3.2% of the full set was active somewhere.

SMILES	FAK inh	EphB4 antag	hDAT+cocaine	Rev-RRE block	PLK1 PBD inh	PLK1 kinase inh
COC/C=C/C1=CC2=CC(=O)C(C)(OC(=O)c3cnc4ccccc4n3)C(=O)C2=CN1CCc1c[nH]c2ccccc12 (stereo unspecified)	.	.	-2.3	.	.	.
CCC(CC)C(=O)NCCc1ccc(OC)cc1	-2.5	-8.9	0.00139	3.9	19.4	-14.2
O=C([C@@H]1CC=C[C@@H]2CCN(C3CCCCC3)C(=O)[C@@H]21)N1CCN(c2ccccc2)CC1	.	.	0.46	.	.	.
CCOC(=O)c1ccc(NC(=O)C2CCN(S(=O)(=O)c3ccccc3)CC2)cc1	0.7	1.2	0.788	14.5	-25.1	12.8
CCOC(=O)N1CCC(NC(=O)CSCc2nc(-c3sccc3C)oc2C)CC1	-2.7	-1.1	2.77*	4.4	10.0	-15.5
Cc1ccc(N/C=C/C(=O)c2sc(-c3ccccc3)nc2C)cc1	1.5	-2.6	-0.638	19.8	6.9	-1.6
COc1ccc2c(C)cc(SCC(=O)N3CCOCC3)nc2c1	0.4	-5.6	1.32	60.3*	-81.3	-5.8
C[C@@H](O)C1NC(=O)[C@H](CCCCN)NC(=O)c2cc([N+](=O)[O-])cc(I)c2OCC[C@@H](C(N)=O)NC1=O (stereo partly specified)	.	.	0.014	.	.	.
COC(=O)c1ccccc1NC(=O)N1CCN(C/C=C/c2ccccc2)CC1	0.3	-5.2	0.108	0.0	-6.5	-8.7
CC(C)C1N=C2c3ccccc3N=C(SCc3cc(=O)n4cc(Cl)ccc4n3)N2C1=O (stereo unspecified)	-0.4	-5.7	-7.11*	13.3	-27.4	-4.2
Nc1[nH]c(=S)[nH]c(=O)c1-c1ccccc1	-1.4	-1.0	-0.976	138.6*[fluorescence artefact?]	-11.7	-12.8
CCn1c(SCC(=O)N2CCc3ccccc32)nnc1-c1c[nH]c2ccccc12	-4.2	4.7	0.541	12.6	-9.9	-3.9
CC(NC(=O)c1ccco1)C(=O)N1CCc2ccccc2C1 (stereo unspecified)	1.1	-1.8	0.522	0.3	6.8	-11.8
Cc1ccc(C)c(S(=O)(=O)C(C#N)c2nc3ccccc3nc2N2CCCC2)c1 (stereo unspecified)	2.4	-7.7	0.624	63.8*	18.3	-8.7
Cc1oc(-c2ccccc2)nc1CS(=O)CC(=O)N1CCc2ccccc2C1 (stereo unspecified)	-6.4	-1.8	0.888	7.0	33.1	65.6*
O=C(Cn1nnc(-c2ccccc2NC(=O)c2cccs2)n1)Nc1ccccc1	0.6	-4.4	-0.769	5.3	-10.1	-10.5
COC(=O)C[C@H]1c2ccccc2S(=O)(=O)N1Cc1ccc(OC)cc1	.	.	0.744	.	.	.
CC(=O)NCC(=O)N(C)C(C(=O)Nc1ccc(C(C)C)cc1)c1ccccc1 (stereo unspecified)	1.0	-6.9	1.27	9.0	2.9	-5.3
C=C(C)Cn1c(CCCNC(=O)C(C)(C)C)nc2ccccc21	-3.1	6.2	-9.25*	3.4	14.8	-11.7
O=C1C=C(c2ccc(Cl)cc2)OC2(CCCC2)O1	5.8	4.2	-2.57*	4.0	-10.9	-8.9
O=C1NCCN1Cc1ccc(F)cc1	0.9	-0.2	-1.34	4.0	-20.5	2.0
Cc1ccc(C2C(C#N)=C(N)SC(N)=C2C#N)c(C)c1	.	.	0.0833	.	.	.
CC(C)CCNC(=O)C1CC2Cn3c(nc4cc(Cl)c(Cl)cc43)C2N1C (stereo unspecified)	.	.	0.0298	.	.	.
CC(C)C1N=C2c3ccccc3N=C(SCC(=O)NCCc3ccc(S(N)(=O)=O)cc3)N2C1=O (stereo unspecified)	.	.	0.213	.	.	.
O=C(O)CCC(=O)Nc1ccc(-c2nnc(-c3ccco3)o2)cc1	-1.4	-7.2	-0.473	5.0	12.3	53.5*
SMILES	FAK inh	EphB4 antag	hDAT+cocaine	Rev-RRE block	PLK1 PBD inh	PLK1 kinase inh
COCCN1C(=O)N[C@@H](c2ccccc2)[C@H](C(=O)OC)[C@H]1C	.	.	-0.458	.	.	.
CC(=O)N1[C@H](C)C=C[C@]1(Cc1ccccc1)C(=O)NCCN1CCOCC1	.	.	-0.0264	.	.	.
CN(CC(=O)NCc1cccs1)S(=O)(=O)c1cccc2nsnc12	-0.7	0.2	-9.06*	-3.5	1.5	5.5
CCn1c(SCC(=O)Nc2ccc3c(c2)c2ccccc2n3CC)nnc1-c1cnccn1	.	.	2.53*	.	.	.
NC(=O)c1c(NC(=O)CN2CCCC2)sc2c1CCCC2	-4.3	0.1	-0.0487	0.0	-3.2	-1.0
CC(C)OC(=O)c1cccnc1SCc1cc(=O)n2ccccc2n1	-1.7	-4.8	0.627	0.8	12.2	3.1
Cc1ccc(N2C(=O)[C@@H]3[C@H](C2=O)C2c4ccccc4C=CN2[C@@H]3C(=O)c2ccco2)c(C)c1 (stereo partly specified)	16.1	-5.8	-1.74	29.5	-4.2	-3.8
CN(C)CC/C=C1/c2ccccc2Sc2c(O)cc(Cl)cc21	40.2*	-0.9	-1.06	-0.2	14.9	-9.7
CC[n+]1c(/C=C/C=C/N(C(C)=O)c2ccccc2)sc2ccccc21	12.7	-23.2	-0.211	129.4*[fluorescence artefact?]	-220.5	-22.7
O=C(CCS(=O)(=O)c1cccc2nsnc12)NCc1ccccc1	-4.9	-5.0	-8.19*	3.1	-13.2	4.9
CCOCCN1CCN(c2c(CC)c(C)nc3cc(-c4cc(OC)cc(OC)c4)nn23)CC1	0.6	-7.8	1.97*	8.5	-0.7	-10.8
C=CCn1c(/N=C/c2ccc(N(C)C)cc2)nc2ccccc21	-2.1	5.1	0.208	49.5*	-38.1	10.5
O=C(NC1CC1)C1=C[C@H](c2coc3ccccc3c2=O)C[C@H](OCc2ccc(CO)cc2)O1	.	.	0.291	.	.	.
COc1ccc(CC(=O)N2CCN(c3ccccn3)CC2)cc1OC	0.2	0.8	0.862	6.3	0.4	-12.3
CCc1ccc2[nH]c(=O)c(CN(Cc3ccccc3)C(=O)Nc3ccccc3OC)cc2c1	1.6	10.1	-0.643	5.1	7.1	-14.5
CCCN1C(=O)/C(=C/c2c(NCCCOC(C)C)nc3c(C)cccn3c2=O)SC1=S	-2.4	1.6	-0.786	93.7*[fluorescence artefact?]	-56.8	-36.4
CC1=C(C#N)C(=O)OC(C)(C)C1	0.0	-1.3	0.759	42.9*	-5.8	-11.0
CC1(C)C[C@H](O)[C@@]23C[C@@H](OC2=O)[C@]2(C)C(=CCC4[C@@]5(C)CC[C@H](O)C(C)(C)C5CC[C@]42C)[C@@H]3C1 (stereo partly specified)	.	.	-0.548	.	.	.
N#CC(=C1CCCC1)c1nc(-c2ccccc2)cs1	-0.4	-2.2	0.0418	15.6	10.7	-2.9
C=CCNC(=O)N1C2=NC(C(=O)OC)=C(C(=O)OC)[C@@H]3N(Cc4ccccc4)c4ccccc4[C@]23C[C@H]1C(=O)OC	.	.	0.105	.	.	.
Fc1ccc(COc2ccc(/C=N/n3cnnc3)cc2)cc1	0.0	3.5	-0.0221	13.2	-15.1	4.0
CCOC(=O)NC(NC(=S)Nc1ccccc1[N+](=O)[O-])C(Cl)(Cl)Cl (stereo unspecified)	0.8	2.9	-3.53*	4.4	6.2	2.2
CC(O)C(=O)NCCOCCOCCNC(=O)C(C)O (stereo unspecified)	-2.3	-2.8	-0.129	2.3	5.0	-4.7
O=c1[nH]c2cc(Br)cnc2nc1/C=C(\O)c1ccc(F)cc1	1.7	2.4	0.0458	59.9*	-31.2	-7.1
